ChEMBL document CHEMBL2010709, “Pinophilins A and B, inhibitors of mammalian A-, B-, and Y-family DNA polymerases and human cancer cell proliferation” (J Nat Prod, 2012)

Legend:
HeLa = experiment: Growth inhibition of human HeLa cells after 24 hrs by WST-1 assay; format: functional
Outline: (§1)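 Cancer cells were grown in McCoy's 5A with 10% FBS and penicillin/streptomycin, 37 °C, 5% CO2. Cells were seeded at 1 × 10^4 per well, cultured 12 h, then given compound (10 mM DMSO stock diluted in medium, 0.5% DMSO) for 24 h. WST-1 was added for 4 h and absorbance read at 450/630 nm. GI50 given as mean ± SE, five independent experiments.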

[1] = Growth inhibition of HUVEC cells after 72 hrs by WST-1 assay; format: cell-based; conditions: human
Outline: (§2)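 Normal cells (HDF, HUVEC) were grown in Eagle's MEM with 4.5 g/L glucose, 10% FCS, 5 mM L-glutamine and penicillin/streptomycin, 37 °C, 5% CO2. Cells were seeded at 1 × 10^4 per well, cultured 12 h, then exposed to compound (0.5% DMSO final) for 72 h. Viability was read by WST-1 at 450/630 nm. GI50 given as mean ± SE of five experiments.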

[2] = Growth inhibition of HDF cells after 72 hrs by WST-1 assay; format: cell-based; conditions: human; outline: as §2
HCT-116 = experiment: Growth inhibition of against human HCT116 cells after 24 hrs by WST-1 assay; format: functional; conditions: HCT-116, 24 h; outline: as §1
BALL-1 = experiment: Growth inhibition of human BALL-1 cells after 24 hrs by WST-1 assay; format: functional; conditions: BALL-1, 24 h; outline: as §1
A549 = experiment: Growth inhibition of human A549 cells after 24 hrs by WST-1 assay; format: functional; conditions: A549, 24 h; outline: as §1
NUGC-3 = experiment: Growth inhibition of human NUGC3 cells after 24 hrs by WST-1 assay; format: functional; conditions: NUGC-3, 24 h; outline: as §1

- GI50 (HeLa): 180 nM
- GI50 (HCT-116): 120 nM
- GI50 (A549): 200 nM
Structure (SMILES): Nc1ccn([C@@H]2O[C@H](CO)[C@@H](O)[C@@H]2O)c(=O)n1 [CYTARABINE]
- GI50 at 72 h [1]: 230 nM
- GI50 at 72 h [2]: 250 nM
- GI50 (BALL-1): 80 nM
- GI50 (NUGC-3): 250 nM
